Assay results from different studies.
Target: Dual specificity protein kinase TTK (TTK, Homo sapiens, UniProt P33981)
One construct used (P33981 1-857): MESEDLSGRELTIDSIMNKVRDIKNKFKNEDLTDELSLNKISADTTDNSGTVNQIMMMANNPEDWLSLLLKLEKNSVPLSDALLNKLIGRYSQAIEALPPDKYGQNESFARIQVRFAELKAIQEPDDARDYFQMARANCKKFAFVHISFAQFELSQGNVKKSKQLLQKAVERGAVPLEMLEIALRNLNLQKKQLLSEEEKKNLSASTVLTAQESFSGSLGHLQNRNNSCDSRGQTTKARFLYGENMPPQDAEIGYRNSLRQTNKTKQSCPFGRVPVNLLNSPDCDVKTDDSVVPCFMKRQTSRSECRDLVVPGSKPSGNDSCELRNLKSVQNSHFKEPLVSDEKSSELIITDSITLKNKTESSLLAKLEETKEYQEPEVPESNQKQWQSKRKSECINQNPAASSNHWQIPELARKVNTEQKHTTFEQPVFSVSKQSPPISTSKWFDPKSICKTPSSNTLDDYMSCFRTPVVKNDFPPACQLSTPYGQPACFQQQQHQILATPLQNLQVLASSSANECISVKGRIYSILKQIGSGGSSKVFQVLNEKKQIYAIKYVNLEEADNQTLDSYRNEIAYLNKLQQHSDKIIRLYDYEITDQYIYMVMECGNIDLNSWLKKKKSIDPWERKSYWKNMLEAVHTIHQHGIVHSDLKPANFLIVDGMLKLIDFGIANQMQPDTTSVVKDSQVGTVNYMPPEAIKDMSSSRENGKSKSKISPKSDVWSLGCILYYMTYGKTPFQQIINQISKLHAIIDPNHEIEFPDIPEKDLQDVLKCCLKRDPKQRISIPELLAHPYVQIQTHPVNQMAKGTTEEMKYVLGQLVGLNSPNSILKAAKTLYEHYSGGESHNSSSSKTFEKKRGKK

test | setting | remaining binding [%] | Structure (SMILES)
binding | 1 µM | 61 | c1cnn2ncc(-c3ccnc(N4CCC45COC5)n3)c2c1
binding, competition with immobilised ligand | 1 µM | 57 | O=C(c1ccc(Nc2nccc(-c3cc4ccccc4s3)n2)cc1)N1CCC(N2CCCC2)CC1
binding, competition with immobilised ligand | 1 µM | 77 | COc1cnc(Nc2cccc(S(N)(=O)=O)c2)nc1N1CCN(c2ccccc2)C(=O)C1
binding | 1 µM | 46 | C[C@@H]1CCN(c2nccc(-c3cnn4ncccc34)n2)C1
cell-free assay, competition with immobilised ligand | 1 µM | 77 | CO[C@@H](C)c1c(Nc2ccc([C@H](N(C)C(=O)C3CCS(=O)(=O)CC3)C(F)(F)F)cc2)cnc2cc(Cl)nn12
binding | 1 µM | 64 | CN(CCCC(F)(F)F)c1nccc(-c2cnn3ncccc23)n1
cell-free assay, competition with immobilised ligand | 1 µM | 100 | CCCCN(CCCC)C(=O)CN1C[C@H](c2cc(OC)c3c(c2)OCO3)[C@@H](C(=O)O)[C@@H]1CC(C)(C)CCC
binding, competition with immobilised ligand | 1 µM | 41 | O=C(c1ccc(Nc2ncc(Cl)c(-c3cc4ccccc4s3)n2)cc1)N1CCC(N2CCCC2)CC1
cell-free assay, competition with immobilised ligand | 1 µM | 98 | CSc1cccnc1N1CCN(Cc2nc3ccccc3[nH]2)CC1
binding | 1 µM | 100 | N[C@@H]1CCN(c2nccc(-c3cnn4ncccc34)n2)C1
binding, competition with immobilised ligand | 1 µM | 84 | O=C(NCC1CCOCC1)c1n[nH]cc1NC(=O)c1c(F)cccc1F
binding, competition with immobilised ligand | 1 µM | 26 | Cc1cnc(Nc2ccc(C(=O)N3CCC(N4CCCC4)CC3)cc2)nc1-c1cc2ccccc2s1
binding, competition with immobilised ligand | 1 µM | 100 | Nc1ncc2c(n1)-c1c([nH]c3ccc(C#CC4CC4)cc13)CCCC2
binding, competition with immobilised ligand | 1 µM | 79 | O=C(N[C@H]1CCCCC/C=C\C2C[C@@]2(C(=O)O)NC(=O)[C@@H]2C[C@@H](Oc3ccncc3)CN2C1=O)OC1CCCC1 (some centres unmarked)
binding, competition with immobilised ligand | 1 µM | 100 | CNC(=O)[C@@H]1CC[C@@H](n2c(-c3ccc4cnccc4c3)nc3ccc(C(=O)NCc4cccc(C(N)=O)c4)cc32)C1
cell-free assay, competition with immobilised ligand | 1 µM | 98 | N#CC1(c2ccccn2)CCN(Cc2cc(C(=O)N3CCCC3)c(=O)n3ccccc23)CC1
cell-free assay, competition with immobilised ligand | 5 µM | 85 | COc1ncc2cc3ccccc3nc2c1C#N
binding, competition with immobilised ligand | 0.1 µM | 85 | C[C@@H](c1ccc(-n2cnc3c(N)ncnc32)cc1)N1CCc2nn(C)c(Cc3ccccc3)c2C1=O
cell-free assay, competition with immobilised ligand | 1 µM | 100 | COc1ccc2c(c1)O[C@H](c1ccc(OC)c(OC)c1)C[C@@H]2NC(=O)C1(c2ccc3c(c2)OC(F)(F)O3)CC1
binding | 1 µM | 69 | CN(c1nccc(-c2cnn3ncccc23)n1)C1CC1
